Published values pooled from the literature.
Compare with care: the assays were run in different laboratories.
SMARCA2: SWI/SNF-related matrix-associated actin-dependent regulator of chromatin subfamily A member 2 (SMARCA2, Homo sapiens, UniProt P51531)
BPTF: Nucleosome-remodeling factor subunit BPTF (BPTF, Homo sapiens, UniProt Q12830)
BRAF V600E: Serine/threonine-protein kinase B-raf (BRAF, Homo sapiens, UniProt P15056, V600E)
PADI2: Protein-arginine deiminase type-2 (PADI2, Homo sapiens, UniProt Q9Y2J8)

Cc1ccc(C(=O)Nc2ccc(CN3CCN(C)CC3)c(C(F)(F)F)c2)cc1C#Cc1cnc2cccnn12  remaining signal (Epidermal growth factor receptor (EGFR, Homo sapiens, UniProt P00533, L861Q); cell-free assay; 23.5 nM): 92%
CCC/C=C1\CCn2c1nc(=O)c1c(Cl)cccc12  ΔTm (SMARCA2; thermal stability, DSF; 100 µM): 4.61 °C
Oc1ccc(-c2nc(-c3ccncc3)c(-c3ccc(F)cc3)[nH]2)cc1  ΔTm (BPTF; thermal stability, DSF; 10 µM): 0.18 °C
NS(=O)(=O)c1ccc(Nc2nc(-c3ccc(F)cc3)c3ccccc3n2)cc1  remaining binding (BPTF; binding, competition with immobilised ligand; 1 µM): 63%
CC(=O)N[C@H]1CSSC[C@@H](C(=O)N[C@H](Cc2c[nH]c3ccccc23)C(N)=O)NC(=O)[C@@H](Cc2ccccc2)NC(=O)[C@H](CCCNC(=N)N)NC1=O  Emax (Melanocortin receptor 3 (MC3R, Homo sapiens, UniProt P41968); cAMP, agonist; HEK293; 3 min): 0%
CC(C)(C)c1nc(-c2cccc(NS(=O)(=O)c3c(F)cccc3F)c2F)c(-c2ccnc(N)n2)s1  inhibition (BRAF V600E; enzyme activity, inhibitor, ATP luminescence; 0.1 µM): 58%
N=C(CCl)NCCC[C@H](NC(=O)c1ccccc1)c1nn[nH]n1  kinact/KI (PADI2; enzyme activity, inhibitor): 14.5 M⁻¹ s⁻¹
Nc1ncnc2occ(-c3ccc(NC(=O)Nc4cc(C(F)(F)F)ccc4F)cc3)c12  remaining signal (Mitogen-activated protein kinase 4 (MAPK4, Homo sapiens, UniProt P31152); cell-free assay, inhibitor; 20 µM): 100%
COc1ccc(S(N)(=O)=O)cc1C(=O)NCCCN1CCN(c2ccccc2OC)CC1  inhibition (D(2) dopamine receptor (DRD2, Homo sapiens, UniProt P14416); enzyme activity, inhibitor; 10 µM): 62.4%
CN(C)/C=C1\CCCn2c1nc(=O)c1c(Cl)cccc12  ΔTm (SMARCA2; thermal stability, DSF; 100 µM): 0.49 °C
Cc1cc2c(cc1N1C(=O)c3cccc4c(Cl)ccc(c34)C1=O)n(C)c(=O)n2C  ΔTm (BPTF; thermal stability, DSF; 10 µM): 0 °C
Cc1ccc(C(CS(=O)(=O)c2ccccc2)=NNc2nc(C)c(N=Nc3ccccc3)s2)cc1  inhibition (BRAF V600E; enzyme activity, inhibitor, ATP luminescence; 0.1 µM): 42%
CCC(CC)C1CC12CCn1c2nc(=O)c2c(Cl)cccc21 (stereo not drawn)  ΔTm (SMARCA2; thermal stability, DSF; 100 µM): 1.4 °C
N=C(CF)NCCC[C@H](NC(=O)c1ccc(-c2ccccc2)cc1)c1nn[nH]n1  kinact/KI (PADI2; enzyme activity, inhibitor): 17.2 M⁻¹ s⁻¹
Cc1ccc(N=Nc2sc(NN=C(CS(=O)(=O)c3ccccc3)c3ccc(C)cc3)nc2C)cc1  inhibition (BRAF V600E; enzyme activity, inhibitor, ATP luminescence; 1 µM): 73%
CC/C=C1\CCn2c1nc(=O)c1c(Cl)cccc12  ΔTm (SMARCA2; thermal stability, DSF; 100 µM): -1.47 °C
Cc1ccc(Nc2nccc(N(C)c3ccc4c(C)n(C)nc4c3)n2)cc1S(N)(=O)=O  inhibition (Tyrosine-protein kinase Blk (Blk, Mus musculus, UniProt P16277); enzyme activity, inhibitor; 0.3 µM): 9%
CCCOc1ccc(OC)c(F)c1C(=O)c1ccc(C(=O)N[C@@H]2CNC[C@H]2NC(=O)c2ccc3[nH]ncc3c2)cc1  remaining activity (Muscle, skeletal receptor tyrosine-protein kinase (MUSK, Homo sapiens, UniProt O15146); enzyme activity, inhibitor; 50 nM): 80%
